{"data": "Measured values from different studies", "target": "Aurora kinase B (AURKB, Homo sapiens, UniProt Q96GD4)", "note": "Protocols differ between the studies behind these lines."}
{"SMILES": "C#Cc1cc(-c2cc(Nc3nc(N[C@@H](C)c4ccc(F)cn4)ncc3Cl)n[nH]2)ccc1C=O", "read-out": "enzyme activity", "mode": "inhibitor", "tested at": "0.2 µM", "quantity": "inhibition", "result": "16.6%"}
{"SMILES": "Cc1cc(O)c(-c2ccc([C@@H](C)CN(C)C)cc2)c2c1[nH]c(=O)c1sccc12", "read-out": "enzyme activity", "mode": "inhibitor", "tested at": "0.1 µM", "quantity": "inhibition", "result": "21.5%"}
{"SMILES": "CN1CCN(C(=O)c2ccc(NC(=O)Nc3ccc(N(C)c4ccnc(Nc5ccc(CS(C)(=O)=O)cc5)n4)cc3)cc2)CC1", "read-out": "binding", "method": "competition with immobilised ligand", "tested at": "1 µM", "quantity": "remaining binding", "result": "0.4%"}
{"SMILES": "N#Cc1ccc(NC(=O)Nc2ccccc2)cc1", "read-out": "cell-free assay", "method": "competition with immobilised ligand", "tested at": "25 µM", "quantity": "remaining binding", "result": "82%"}
{"SMILES": "COc1ccc2oc(-c3ccc4nc(N)oc4c3)c/c(=N\\c3ccccc3NC(=O)CCN)c2c1", "read-out": "cell-free assay", "tested at": "1 µM", "quantity": "remaining signal", "result": "99%"}
{"SMILES": "C=CC(=O)N1CCC([C@@H]2CCNc3c(C(N)=O)c(-c4ccc(Oc5ccccc5)cc4)nn32)CC1", "read-out": "enzyme activity", "mode": "inhibitor", "tested at": "1 µM", "quantity": "inhibition", "result": "14%"}
{"SMILES": "C[C@H]1CC[C@H](n2c3cnccc3c3cnc(Nc4ccc5c(n4)CCN(C(=O)CO)C5)nc32)CC1", "read-out": "cell-free assay", "method": "competition with immobilised ligand", "tested at": "1 µM", "quantity": "remaining binding", "result": "34%"}
{"SMILES": "C#Cc1cnc(Nc2ccnc(CO)c2)nc1Nc1ccccc1S(C)(=O)=NC#N (stereo not drawn)", "read-out": "cell-free assay", "tested at": "1 µM", "quantity": "remaining signal", "result": "< 10%"}
{"SMILES": "CC(=O)ON=C1C=CC(=C(C#N)c2ccccc2)C=C1", "read-out": "enzyme activity", "mode": "inhibitor", "method": "ADP detection", "tested at": "2 µM", "quantity": "activity vs control", "result": "96%"}
{"SMILES": "CO[C@@H]1[C@H](N(C)C(=O)c2ccccc2)C[C@H]2O[C@]1(C)n1c3ccccc3c3c4c(c5c6ccccc6n2c5c31)C(=O)NC4", "read-out": "enzyme activity", "mode": "inhibitor", "tested at": "1 µM", "quantity": "inhibition", "result": "94%"}
{"SMILES": "CCCCC(=O)Nc1ccc(-c2ccc3ncn(CCC)c(=O)c3c2)cn1", "read-out": "binding", "method": "competition with immobilised ligand", "tested at": "0.5 µM", "quantity": "remaining binding", "result": "76%"}
{"SMILES": "C1=C/COCc2cc(ccc2OCCN2CCCC2)Nc2nccc(n2)-c2cccc(c2)COC/1", "read-out": "binding", "tested at": "0.1 µM", "quantity": "remaining binding", "result": "100%"}
